Values belong to the molecule of their own block, whether it stands above or below them.
Columns and labels:
[1] = system: patients with stage IIIB/IV NSCLC; format: in vivo, human
[2] = system: patients with stage IIIB/IV NSCLC; assay: Safety assessment: adverse events graded by CTCAE version 3.0; format: in vivo, human
[3] = Plasma pharmacokinetics of lenvatinib, carboplatin and paclitaxel; format: in vivo; details: human
[4] = system: NSCLC (stage IIIB/IV) target lesions; assay: Antitumor activity by RECIST version 1.0; format: in vivo, human
Method in brief: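 Chemotherapy-naïve stage IIIB/IV NSCLC patients (20–74 y, ECOG 0–1, ≥1 measurable lesion) took oral test compound continuously BID. […] Investigators assessed tumours by RECIST 1.0 every two cycles. PFS ran from treatment start to PD or death (Kaplan–Meier).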

[5] = system: plasma angiogenic proteins and cytokines; assay: Plasma biomarker; format: in vivo, human; details: median (minimum–maximum), lenvatinib with carboplatin/paclitaxel
[6] = 4 mg BID (n=22) with carboplatin/paclitaxel
[7] = 4 mg level (22 patients) with carboplatin/paclitaxel
[8] = 6 mg BID (n=6) with carboplatin/paclitaxel

Structure (SMILES): COc1cc2nccc(Oc3ccc(NC(=O)NC4CC4)c(Cl)c3)c2cc1C(N)=O [lenvatinib, Lenvatinib]
dose-limiting toxicities (DLTs) ([1]; 4 mg BID (n=6), dose-finding cohort): No DLTs | maximum tolerated dose (MTD) of lenvatinib ([1]; oral, with carboplatin (AUC 6)/paclitaxel (200 mg m^−2) day 1 every 3 weeks, advanced NSCLC): 4 mg BID | patients with a treatment-related serious AE ([2]; 4 mg BID): 7 n | Anaemia Grade 3, treatment-related adverse event [2, 6]: 3 (14) n (%) | Anaemia Grade 4, treatment-related adverse event [2, 6]: 0 n (%) | Anal abscess Grade 3, treatment-related adverse event [2, 6]: 1 (5) n (%) | Anal abscess Grade 4, treatment-related adverse event [2, 6]: 0 n (%) | Decreased appetite Grade 3, treatment-related adverse event [2, 6]: 1 (5) n (%) | Decreased appetite Grade 4, treatment-related adverse event [2, 6]: 0 n (%) | Diarrhoea Grade 3, treatment-related adverse event [2, 6]: 1 (5) n (%) | Diarrhoea Grade 4, treatment-related adverse event [2, 6]: 0 n (%) | Febrile neutropenia Grade 3, treatment-related adverse event [2, 6]: 5 (23) n (%) | Febrile neutropenia Grade 4, treatment-related adverse event [2, 6]: 0 n (%) | Gingival infection Grade 3, treatment-related adverse event [2, 6]: 1 (5) n (%) | Gingival infection Grade 4, treatment-related adverse event [2, 6]: 0 n (%) | Hypertension Grade 3, treatment-related adverse event [2, 6]: 8 (36) n (%) | Hypertension Grade 4, treatment-related adverse event [2, 6]: 0 n (%) | Hypocalcemia Grade 3, treatment-related adverse event [2, 6]: 1 (5) n (%) | Hypocalcemia Grade 4, treatment-related adverse event [2, 6]: 0 n (%) | Hyponatremia Grade 3, treatment-related adverse event [2, 6]: 1 (5) n (%) | Hyponatremia Grade 4, treatment-related adverse event [2, 6]: 0 n (%) | Leukopenia Grade 3, treatment-related adverse event [2, 6]: 10 (46) n (%) | Leukopenia Grade 4, treatment-related adverse event [2, 6]: 1 (5) n (%) | Lymphopenia Grade 3, treatment-related adverse event [2, 6]: 1 (5) n (%) | Lymphopenia Grade 4, treatment-related adverse event [2, 6]: 0 n (%) | Nausea Grade 3, treatment-related adverse event [2, 6]: 1 (5) n (%) | Nausea Grade 4, treatment-related adverse event [2, 6]: 0 n (%) | Neurogenic bladder Grade 3, treatment-related adverse event [2, 6]: 1 (5) n (%) | Neurogenic bladder Grade 4, treatment-related adverse event [2, 6]: 0 n (%) | Neutropenia Grade 3, treatment-related adverse event [2, 6]: 0 n (%) | Neutropenia Grade 4, treatment-related adverse event [2, 6]: 21 (95) n (%) | Peripheral sensory neuropathy Grade 3, treatment-related adverse event [2, 6]: 1 (5) n (%) | Peripheral sensory neuropathy Grade 4, treatment-related adverse event [2, 6]: 0 n (%) | Pneumonia Grade 3, treatment-related adverse event [2, 6]: 1 (5) n (%) | Pneumonia Grade 4, treatment-related adverse event [2, 6]: 0 n (%) | Proteinuria Grade 3, treatment-related adverse event [2, 6]: 2 (9) n (%) | Proteinuria Grade 4, treatment-related adverse event [2, 6]: 0 n (%) | Pyelonephritis Grade 3, treatment-related adverse event [2, 6]: 1 (5) n (%) | Pyelonephritis Grade 4, treatment-related adverse event [2, 6]: 0 n (%) | Syncope Grade 3, treatment-related adverse event [2, 6]: 0 n (%) | Syncope Grade 4, treatment-related adverse event [2, 6]: 0 n (%) | Thrombocytopenia Grade 3, treatment-related adverse event [2, 6]: 4 (18) n (%) | Thrombocytopenia Grade 4, treatment-related adverse event [2, 6]: 2 (9) n (%) | Thrombosis Grade 3, treatment-related adverse event [2, 6]: 1 (5) n (%) | Thrombosis Grade 4, treatment-related adverse event [2, 6]: 0 n (%) | Vomiting Grade 3, treatment-related adverse event [2, 6]: 1 (5) n (%) | Vomiting Grade 4, treatment-related adverse event [2, 6]: 0 n (%) | Weight decreased Grade 3, treatment-related adverse event [2, 6]: 1 (5) n (%) | Weight decreased Grade 4, treatment-related adverse event [2, 6]: 0 n (%) | alopecia incidence (all grades) [2, 7]: 95% | arthralgia incidence (all grades) [2, 7]: 95% | grade 3 or 4 febrile neutropenia [2, 7]: 23% | grade 3 or 4 hypertension [2, 7]: 36% | grade 3 or 4 leukopenia [2, 7]: 50% | grade 3 or 4 neutropenia [2, 7]: 95% | grade 3 or 4 thrombocytopenia [2, 7]: 27% | leukopenia incidence (all grades) [2, 7]: 95% | neutropenia incidence (all grades) [2, 7]: 95% | peripheral sensory neuropathy incidence (all grades) [2, 7]: 95% | patients with a treatment-related serious AE ([2]; 6 mg BID): 2 n | Anaemia Grade 3, treatment-related adverse event [2, 8]: 0 n (%) | Anaemia Grade 4, treatment-related adverse event [2, 8]: 0 n (%) | Anal abscess Grade 3, treatment-related adverse event [2, 8]: 0 n (%) | Anal abscess Grade 4, treatment-related adverse event [2, 8]: 0 n (%) | Decreased appetite Grade 3, treatment-related adverse event [2, 8]: 0 n (%) | Decreased appetite Grade 4, treatment-related adverse event [2, 8]: 0 n (%) | Diarrhoea Grade 3, treatment-related adverse event [2, 8]: 0 n (%) | Diarrhoea Grade 4, treatment-related adverse event [2, 8]: 0 n (%) | Febrile neutropenia Grade 3, treatment-related adverse event [2, 8]: 1 (17) n (%) | Febrile neutropenia Grade 4, treatment-related adverse event [2, 8]: 0 n (%) | Gingival infection Grade 3, treatment-related adverse event [2, 8]: 1 (17) n (%) | Gingival infection Grade 4, treatment-related adverse event [2, 8]: 0 n (%) | Hypertension Grade 3, treatment-related adverse event [2, 8]: 4 (67) n (%) | Hypertension Grade 4, treatment-related adverse event [2, 8]: 0 n (%) | Hypocalcemia Grade 3, treatment-related adverse event [2, 8]: 0 n (%) | Hypocalcemia Grade 4, treatment-related adverse event [2, 8]: 0 n (%) | Hyponatremia Grade 3, treatment-related adverse event [2, 8]: 0 n (%) | Hyponatremia Grade 4, treatment-related adverse event [2, 8]: 0 n (%) | Leukopenia Grade 3, treatment-related adverse event [2, 8]: 2 (33) n (%) | Leukopenia Grade 4, treatment-related adverse event [2, 8]: 1 (17) n (%) | Lymphopenia Grade 3, treatment-related adverse event [2, 8]: 0 n (%) | Lymphopenia Grade 4, treatment-related adverse event [2, 8]: 0 n (%) | Nausea Grade 3, treatment-related adverse event [2, 8]: 0 n (%) | Nausea Grade 4, treatment-related adverse event [2, 8]: 0 n (%) | Neurogenic bladder Grade 3, treatment-related adverse event [2, 8]: 0 n (%) | Neurogenic bladder Grade 4, treatment-related adverse event [2, 8]: 0 n (%) | Neutropenia Grade 3, treatment-related adverse event [2, 8]: 0 n (%) | Neutropenia Grade 4, treatment-related adverse event [2, 8]: 5 (83) n (%) | Peripheral sensory neuropathy Grade 3, treatment-related adverse event [2, 8]: 0 n (%) | Peripheral sensory neuropathy Grade 4, treatment-related adverse event [2, 8]: 0 n (%) | Pneumonia Grade 3, treatment-related adverse event [2, 8]: 2 (33) n (%) | Pneumonia Grade 4, treatment-related adverse event [2, 8]: 0 n (%) | Proteinuria Grade 3, treatment-related adverse event [2, 8]: 0 n (%) | Proteinuria Grade 4, treatment-related adverse event [2, 8]: 0 n (%) | Pyelonephritis Grade 3, treatment-related adverse event [2, 8]: 0 n (%) | Pyelonephritis Grade 4, treatment-related adverse event [2, 8]: 0 n (%) | Syncope Grade 3, treatment-related adverse event [2, 8]: 1 (17) n (%) | Syncope Grade 4, treatment-related adverse event [2, 8]: 0 n (%) | Thrombocytopenia Grade 3, treatment-related adverse event [2, 8]: 0 n (%) | Thrombocytopenia Grade 4, treatment-related adverse event [2, 8]: 0 n (%) | Thrombosis Grade 3, treatment-related adverse event [2, 8]: 0 n (%) | Thrombosis Grade 4, treatment-related adverse event [2, 8]: 0 n (%) | Vomiting Grade 3, treatment-related adverse event [2, 8]: 0 n (%) | Vomiting Grade 4, treatment-related adverse event [2, 8]: 0 n (%) | Weight decreased Grade 3, treatment-related adverse event [2, 8]: 0 n (%) | Weight decreased Grade 4, treatment-related adverse event [2, 8]: 0 n (%) | SAE febrile neutropenia ([2]; all 28 patients): 7% | SAE pneumonia ([2]; all 28 patients): 7% | deaths ([2]; all 28 patients): No deaths were reported | patients with a treatment-related serious AE ([2]; all 28 patients (4 and 6 mg BID)): Nine | changes in mean QT interval and QTcF ([2]; combination or maintenance therapy): no changes of clinical importance | Cmax ([3]; oral, 4 mg): 97.5 ± 38.4 ng/mL | Tmax ([3]; oral, 4 mg, tmax, lenvatinib in plasma, lenvatinib 4 mg BID (n=6) with carboplatin/paclitaxel, median (minimum–maximum)): 4.18 h | Cmax ([3]; oral, 6 mg): 138 ± 35.3 ng/mL | Tmax ([3]; oral, 6 mg, Median time of maximum concentration (tmax), lenvatinib, across 4 and 6 mg BID groups): 4.18 to 4.27 h | AUC(0-t) ([3]; oral, 6 mg, mean AUC(0−t), lenvatinib, across 4 and 6 mg BID groups): 692 to 848 ng·h/mL | Best response CR [4, 6]: 1 (5) n (%) | Best response NE [4, 6]: 1 (5) n (%) | Best response PD [4, 6]: 1 (5) n (%) | Best response PR [4, 6]: 14 (64) n (%) | Best response SD [4, 6]: 5 (23) n (%) | ORR (CR+PR) [4, 6]: 15 (68) n (%) | Median PFS ([4]; 4 mg BID groups with carboplatin/paclitaxel): 9.0 months | Best response CR [4, 8]: 0 (0) n (%) | Best response NE [4, 8]: 2 (33) n (%) | Best response PD [4, 8]: 0 (0) n (%) | Best response PR [4, 8]: 2 (33) n (%) | Best response SD [4, 8]: 2 (33) n (%) | ORR (CR+PR) [4, 8]: 2 (33) n (%) | complete response ([4]; 22 patients at the 4 mg level): 5% | partial response ([4]; 22 patients at the 4 mg level): 64% | Best response CR ([4]; Total (n=28)): 1 (4) n (%) | Best response NE ([4]; Total (n=28)): 3 (11) n (%) | Best response PD ([4]; Total (n=28)): 1 (4) n (%) | Best response PR ([4]; Total (n=28)): 16 (57) n (%) | Best response SD ([4]; Total (n=28)): 7 (25) n (%) | ORR (CR+PR) ([4]; Total (n=28)): 17 (61) n (%) | Median PFS ([4]; total): 9.0 months | median duration of response ([4]; total): 7.0 months | FGF-2 plasma, observed value ([5]; Cycle 1 day 8 (n=26)): 17.2 (7–59) pg ml^−1 | G-CSF plasma, observed value ([5]; Cycle 1 day 8 (n=26)): 7.6 (3–27) pg ml^−1 | HGF plasma, observed value ([5]; Cycle 1 day 8 (n=26)): 244.0 (163–353) pg ml^−1 | PDGF-B plasma, observed value ([5]; Cycle 1 day 8 (n=26)): 237.9 (14–2849) pg ml^−1 | SCF plasma, observed value ([5]; Cycle 1 day 8 (n=26)): 101.0 (54–173) pg ml^−1 | FGF-2 plasma, observed value ([5]; Cycle 1 day 22 (n=26)): 16.0 (7–57) pg ml^−1 | G-CSF plasma, observed value ([5]; Cycle 1 day 22 (n=26)): 7.5 (2–17) pg ml^−1 | IL-8 plasma, observed value ([5]; Cycle 1 day 22 (n=26)): 4.4 (3–15) pg ml^−1 | SCF plasma, observed value ([5]; Cycle 1 day 22 (n=26)): 102.9 (43–184) pg ml^−1 | SDF1α plasma, observed value ([5]; Cycle 1 day 22 (n=26)): 76.9 (30–140) pg ml^−1

clearance ([3]; intravenous, CL, paclitaxel 200 mg m^−2, with lenvatinib 4 mg BID (n=6), mean±s.d.): 240 mL/min | Vd ([3]; intravenous, Vss, paclitaxel 200 mg m^−2, with lenvatinib 4 mg BID (n=6), mean±s.d.): 69.1 ± 27.7 L | half-life ([3]; intravenous, t1/2, paclitaxel 200 mg m^−2, with lenvatinib 4 mg BID (n=6), mean±s.d.): 6.65 ± 0.39 h
Structure (SMILES): CC(=O)O[C@H]1C(=O)[C@@]2(C)[C@H]([C@H](OC(=O)c3ccccc3)[C@]3(O)C[C@H](OC(=O)[C@H](O)[C@@H](NC(=O)c4ccccc4)c4ccccc4)C(C)=C1C3(C)C)[C@]1(OC(C)=O)CO[C@@H]1C[C@@H]2O [Paclitaxel, reference compound]
